Source: ChEMBL document CHEMBL3779882, “The cysteine releasing pattern of some antioxidant thiazolidine-4-carboxylic acids” (Eur J Med Chem, 2016)

How the values were obtained:
Type in all cases: physicochemical
[1] = Antioxidant activity assessed as DPPH free radical scavenging activity treated with methanol after 50 mins
Summary of the method: (§1)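 Samples serially diluted from 6.75 μM to 1000 μM; BHT reference at 125–2000 μM. Sample added to 0.1 mM DPPH solution in 1:5 volume ratio. Kept in the dark at RT for 50 min, then absorbance read at 517 nm. Triplicates. Scavenging % = [1−(A_average−A_blank)/(A_control−A_blank)]×100. IC50 reported in μM as the level scavenging 50% of radical.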

[2] = Antioxidant activity assessed as DPPH free radical scavenging activity treated with 5% DMSO after 50 mins; summary of the method: as §1
[3] = Antioxidant activity assessed as cupric ion reducing activity treated with 5% DMSO measured as ratio of sample to trolox molar extinction coefficient after 20 mins by CUPRAC assay
Summary of the method: (§2)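 Reagents prepared separately: 10 mM CuSO4, 7.5 mM neocuproine and 1 M ammonium acetate buffer pH 7.0. Samples serially diluted from 6.75 μM to 1000 μM; Trolox reference at 10–70 μM. Each concentration run in triplicate. Incubated at 50°C for 20 min, then absorbance read at 450 nm for Cu(I)-neocuproine. TEAC = ε_sample/ε_Trolox.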

[4] = Antioxidant activity assessed as cupric ion reducing activity treated with MeOH solution measured as ratio of sample to trolox molar extinction coefficient after 20 mins by CUPRAC assay; summary of the method: as §2
[5] = Chemical stability in 0.1 M phosphoric acid at pH 2 assessed as compound remaining at 20 uM after 20 mins by HPLC analysis; settings: read-out: Stability
[6] = Chemical stability in 0.1 M phosphoric acid at pH 2 assessed as compound remaining at 20 uM measured immediately post treatment by HPLC analysis; settings: read-out: Stability
Summary of the method: (§3)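 Ring opening followed by reversed-phase HPLC-DAD on a C18 column (4.6 × 250 mm). Mobile phase water:acetonitrile 30:70 at 0.5 ml/min, 25°C. Detection at 254 nm, 5 μL injections. Cysteine release tracked from the peak of the aldehyde freed by ring cleavage. Injections made right after dissolution and again after 50 min.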

[7] = Chemical stability in PBS buffer assessed as compound remaining at 20 uM after 20 mins by HPLC analysis; settings: read-out: Stability
[8] = Chemical stability in MeOH solution assessed as compound remaining at 20 uM after 50 mins by HPLC analysis; summary of the method: as §3
[9] = Chemical stability in MeOH solution assessed as compound remaining at 20 uM after 20 mins by HPLC analysis
[10] = Chemical stability in PBS buffer assessed as compound remaining at 20 uM after 50 mins by HPLC analysis; settings: read-out: Stability; summary of the method: as §3
[11] = Chemical stability in MeOH solution assessed as compound remaining at 20 uM measured immediately post treatment by HPLC analysis; settings: read-out: Stability; summary of the method: as §3
[12] = Chemical stability in 5% aqueous DMSO assessed as compound remaining at 20 uM measured immediately post treatment by HPLC analysis; settings: read-out: Stability; summary of the method: as §3
[13] = Chemical stability in PBS buffer assessed as compound remaining at 20 uM measured immediately post treatment by HPLC analysis; settings: read-out: Stability; summary of the method: as §3
[14] = Chemical stability in 5% aqueous DMSO assessed as compound remaining at 20 uM after 20 mins by HPLC analysis; settings: read-out: Stability
[15] = Chemical stability in 0.1 M phosphoric acid at pH 2 assessed as compound remaining at 20 uM after 50 mins by HPLC analysis; settings: read-out: Stability; summary of the method: as §3
[16] = Chemical stability in 5% aqueous DMSO assessed as compound remaining at 20 uM after 50 mins by HPLC analysis; settings: read-out: Stability; summary of the method: as §3

Row | Structure (SMILES) | IC50 [1] [µM] | IC50 ([2]; read-out: IC50) [µM] | Ratio [3] | Ratio [4] | IC50 [2] | remaining at 20 min, 20 µM [5] [%] | remaining at 0 min, 20 µM [6] [%] | remaining at 20 min, 20 µM [7] [%] | Stability [8] [%] | Stability [9] [%] | remaining at 50 min, 20 µM [10] [%] | remaining at 0 min, 20 µM [11] [%] | remaining at 0 min, 20 µM [12] [%] | remaining at 0 min, 20 µM [13] [%] | remaining at 20 min, 20 µM [14] [%] | remaining at 50 min, 20 µM [15] [%] | remaining at 50 min, 20 µM [16] [%]
1 | N[C@@H](CS)C(=O)O [CYSTEINE] | 19.2 | 18.4 | 0.49 | 0.63 |  |  |  |  |  |  |  |  |  |  |  |  | 
2 | O=C(O)[C@@H]1CSC(c2ccc(Cl)cc2)N1 (mixture of isomers) |  |  | ND(Insoluble) | 1.52 | ND(Insoluble) |  |  |  |  |  |  |  |  |  |  |  | 
3 | COc1ccccc1C1N[C@H](C(=O)O)CS1 (mixture of isomers) | 343 | 29.5 | 0.79 | 0.96 |  | 78.9 | 92.9 | 34 | 97.3 | 98.6 | 21 | 100 | 82.8 | 82.5 | 43.9 | 67.6 | 26.8
4 | O=C(O)[C@@H]1CSC(c2ccccc2Br)N1 (mixture of isomers) | 39.1 | 37.7 | 1 | 0.8 |  | 11.5 | 14.1 | 16.3 | 75.6 | 74 | 18.5 | 70.5 | 19 | 11.6 | 16.2 | 9.5 | 14.3
5 | N#Cc1ccccc1C1N[C@H](C(=O)O)CS1 (mixture of isomers) | > 1000 | > 1000 | ND(Insoluble) | ND(Insoluble) |  |  |  |  |  |  |  |  |  |  |  |  | 
6 | O=C(O)[C@@H]1CSC(c2ccccc2)N1 (mixture of isomers) | 844 | 45.2 | 0.99 | 1.54 |  | 62.4 | 85 | 27.8 | 95.4 | 95.7 | 13.8 | 96.1 | 76.3 | 78.4 | 27.8 | 49.9 | 13.8
7 | O=C(O)[C@@H]1CSC(c2ccc([N+](=O)[O-])cc2)N1 (mixture of isomers) |  |  | ND(Insoluble) | 0.74 | ND(Insoluble) |  |  |  |  |  |  |  |  |  |  |  | 

The next lines start with the values.

Row | IC50 [1] [µM] | IC50 ([2]; read-out: IC50) [µM] | Ratio [3] | Ratio [4] | IC50 [2] | remaining at 20 min, 20 µM [5] [%] | remaining at 0 min, 20 µM [6] [%] | remaining at 20 min, 20 µM [7] [%] | Stability [8] [%] | Stability [9] [%] | remaining at 50 min, 20 µM [10] [%] | remaining at 0 min, 20 µM [11] [%] | remaining at 0 min, 20 µM [12] [%] | remaining at 0 min, 20 µM [13] [%] | remaining at 20 min, 20 µM [14] [%] | remaining at 50 min, 20 µM [15] [%] | remaining at 50 min, 20 µM [16] [%] | Structure (SMILES)
8 | 517 |  |  |  | ND(Insoluble) |  |  |  |  |  |  |  |  |  |  |  |  | Cc1cc(C(C)(C)C)c(O)c(C(C)(C)C)c1 [BUTYLATED HYDROXYTOLUENE]
9 |  |  | ND(Insoluble) | 1.22 | ND(Insoluble) |  |  |  |  |  |  |  |  |  |  |  |  | Cc1ccc(C2N[C@H](C(=O)O)CS2)cc1 (mixture of isomers)
10 | 46.1 | 39 | 0.75 | 0.57 |  | 11.3 | 12.9 | 11.3 | 4.2 | 4.1 | 8.9 | 4 | 6.8 | 15.2 | 5.9 | 10.1 | 5.6 | Cc1ccccc1C1N[C@H](C(=O)O)CS1 (mixture of isomers)
11 | 46.2 | 61.7 | 0.99 | 0.93 |  | 17.5 | 21.7 | 17.4 | 38.2 | 25.2 | 17.9 | 15.5 | 17.8 | 15.3 | 16.6 | 14.2 | 15.7 | O=C(O)[C@@H]1CSC(c2cccc(Cl)c2Cl)N1 (mixture of isomers)
12 |  |  | ND(Insoluble) | ND(Insoluble) | ND(Insoluble) |  |  |  |  |  |  |  |  |  |  |  |  | COc1ccc(C2N[C@H](C(=O)O)CS2)cc1 (mixture of isomers)
13 | > 1000 | 46.8 | 0.84 | 0.83 |  | 64.6 | 87.3 | 69.3 | 98.8 | 100 | 50.1 | 100 | 83.7 | 92.7 | 50 | 43.5 | 28.7 | O=C(O)[C@@H]1CSC(c2cccc(F)c2F)N1 (mixture of isomers)
14 | 343 | 38.3 | 1.05 | 0.83 |  | 72.3 | 96.2 | 61.1 | 98.2 | 99.4 | 46.9 | 100 | 53.8 | 79.4 | 39.2 | 54.8 | 38.2 | O=C(O)[C@@H]1CSC(c2c(F)cccc2F)N1 (mixture of isomers)
15 |  |  | ND(Insoluble) | 1.5 | ND(Insoluble) |  |  |  |  |  |  |  |  |  |  |  |  | O=C(O)[C@@H]1CSC(c2cccc(Cl)c2)N1 (mixture of isomers)
